Screening data from PubChem.
An excerpt weighted towards active compounds, which were near 2.9% of everything screened.
TRPC4 act: activators of mouse TRPC4 channel, primary screen, Fluo4 calcium, HEK293 TRPC4beta/mu-opioid cells; AID 2237, 2010; B-score at 10 µM; 310,000 tested, 0.49% active; Fluo4 calcium fluorescence; active compounds read high;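 active means B-score above 5 SD of library B-scores, and initial fluorescence ratio not above library mean plus 5 SD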;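 further: positive B-score marks a calcium rise read as TRPC4 activation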
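Material: TRPC4beta and mu-opioid receptor HEK293 stable cells | Incubation: 45 min room-temperature Fluo4 loading, 110 s read | Detection: Kinetic Fluo4 calcium fluorescence | Measure: Integrated baseline-normalised fluorescence ratio, converted to per-well B score | Benchmarks: Low control buffer alone, high control maximal DAMGO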
Kir21 inh: inhibitors of mouse Kir2.1 inward-rectifier potassium channel. 310,000 tested, 0.85% active. B-score at 10 µM. Inward rectifier potassium channel 2 (Mus musculus), P35561. HEK293-Kir2.1, FluxOR thallium flux fluorescence; active compounds read low;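 active means fluorescence ratio B-score at or below minus 3 SD of library scores, with starting-brightness B-score within 2 SD, cut at about -4.2 in these data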;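 further: channel flux triggered by added potassium and thallium sulfate stimulus; B-score of peak minus minimum fluorescence over baseline after thallium stimulus; more negative B-score means stronger Kir2.1 block with less thallium influx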
Target sequence (P35561 whole entry, looked up): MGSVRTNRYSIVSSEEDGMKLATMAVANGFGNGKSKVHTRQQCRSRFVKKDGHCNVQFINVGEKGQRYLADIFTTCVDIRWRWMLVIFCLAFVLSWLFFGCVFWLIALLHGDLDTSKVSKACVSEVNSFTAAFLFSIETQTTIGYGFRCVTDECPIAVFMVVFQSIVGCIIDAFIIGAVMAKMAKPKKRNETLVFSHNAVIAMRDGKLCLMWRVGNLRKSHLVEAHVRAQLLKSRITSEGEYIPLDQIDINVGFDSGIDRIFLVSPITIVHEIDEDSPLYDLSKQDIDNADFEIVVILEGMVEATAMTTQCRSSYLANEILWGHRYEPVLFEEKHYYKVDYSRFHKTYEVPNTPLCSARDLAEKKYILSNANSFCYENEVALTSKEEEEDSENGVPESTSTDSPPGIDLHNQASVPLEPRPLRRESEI
TRPC4 block: inhibitors of mouse TRPC4 channel, primary screen, Fluo4 calcium, HEK293 TRPC4beta/mu-opioid cells | DAMGO-evoked Fluo4 calcium flux; active compounds read low | AID 2247, 2010 | Short transient receptor potential channel 4 (Mus musculus), Q9QUQ5 | 300,000 tested, 0.39% active | B-score at 10 µM;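 active means B-score over 3 SD under the library average, no early fluorescence shift, positive overall ratio signal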
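Assay system: HEK293 cells with stable TRPC4beta plus mu-opioid receptor expression; Probe or stimulus: DAMGO in two steps, submaximal then maximal; Dosing: single-point compound dosing; Measured by: Fluo4 calcium-dye fluorescence, kinetic read; Read-out basis: B score from integrated Fluo4 fluorescence ratio.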
TRPC4 PAM: positive allosteric modulators of TRPC4, primary screen, cell-based, mouse TRPC4beta, HEK293 mu-opioid, Fluo-4 calcium | Short transient receptor potential channel 4 (Mus musculus), Q9QUQ5 | DAMGO EC20, Fluo-4 Ca2+ flux; active compounds read high | B-score at 10 µM | 310,000 tested, 0.42% active | AID 2227, 2009;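 active means B-score of calcium response area above 5 SD of library B-scores, with initial fluorescence ratio within 5 SD of library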;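 further: B-score of integrated fluorescence ratio over time as area under calcium response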
TRPC6 inhibitor: mouse TRPC6 channel inhibitors, primary screen, cell-based, HEK293, membrane potential dye; Short transient receptor potential channel 6 (Mus musculus), Q61143; ACh-evoked depolarization; active compounds read low; B-score at 10 µM; 310,000 tested, 1.1% active; AID 2553, 2010;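 active means B-score under library mean minus 3 SD, initial fluorescence not abnormally high, positive integrated signal ratio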;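 further: B-score derived from integrated fluorescence ratio over the kinetic read; more negative B-score means stronger inhibition of depolarization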
TRPC6 act: mouse TRPC6 channel activators, primary screen, cell-based, HEK293, membrane potential dye; Short transient receptor potential channel 6 (Mus musculus), Q61143; HEK293-TRPC6 membrane potential dye fluorescence; active compounds read high; B-score at 10 µM; 310,000 tested, 0.13% active;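 active means B-score of the integrated fluorescence ratio above library mean plus 3 SD, and starting fluorescence ratio within library mean plus 5 SD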;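 further: higher score means more depolarization so channel activation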
TRPC4 spec 2: mouse TRPC4 off-target activity of TRPC6 inhibitors, second screen. shares compounds with TRPC6 inhibitor. HEK293 TRPC4/MOR, membrane potential dye fluorescence; channel activated by saturating DAMGO dose. inhibition, % at 10 µM. 920 tested, 42% active;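 active means compounds whose fluorescence signal differed from control wells by over 3 SD, either direction, in both duplicate plates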
TRPC4 spec: mouse TRPC4 modulation by TRPC6 hits, confirmation, selectivity assay for TRPC6 inhibitor project, cell-based, HEK293 TRPC4/mu-opioid, membrane potential dye; shares compounds with TRPC6 inhibitor; membrane potential fluorescence; activity change, negative = inhibition, % at 10 µM; 920 tested, 61% active; AID 2777, 2010;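 active means rise or fall in signal beyond 3 SD of buffer-only wells in both replicate plates, either sign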;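 further: integrated kinetic ratio of fluorescence range over baseline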
HEK293 MPD ctr 2-1: nonspecific membrane potential effects, parental HEK293, confirmation, counter-screen for TRPC6 inhibitor project, cell-based, second counter screen. shares compounds with TRPC6 inhibitor. parental HEK293 membrane potential dye fluorescence; maximal acetylcholine challenge after compound addition. signal change vs control, % at 10 µM. 920 tested, 31% active;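 active means membrane potential signal moving either way by over 3 SD of the maximum-effect control, in both duplicate plates, meaning non-specific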
HEK293 MPD ctr-1: membrane potential modulation in parental HEK293, confirmation, counter-screen for TRPC6 inhibitor project, cell-based. shares compounds with TRPC6 inhibitor. parental HEK293 membrane potential dye fluorescence. membrane potential signal change, % at 10 µM. 920 tested, 60% active;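 active means membrane potential signal shifting up or down by more than 3 SD of buffer-only wells, on both duplicate plates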
HEK293 MPD ctr-2: parental HEK293 membrane potential modulation, confirmation, counter-screen for TRPC6 modulator project, cell-based; membrane potential signal change, % at 10 µM; shares compounds with TRPC6 inhibitor; membrane potential dye fluorescence; AID 488924, 2010; 2,400 tested, 51% active;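 active means membrane potential signal moves up or down beyond 5 SD from buffer-only wells, on both duplicate plates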
HEK293 MPD ctr 2-2: second counter-screen for TRPC6 modulators: effect in parental HEK293 cells; shares compounds with TRPC6 inhibitor; AID 488926; inhibition, % at 10 µM; 2,400 tested, 14% active; membrane potential dye fluorescence; after compound, maximal acetylcholine stimulation;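 active means membrane potential signal drops by more than 5 SD from the mean control signal, in both duplicate plates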;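 further: plate controls were acetylcholine ECmax control wells for no effect and buffer only wells for full effect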
TRPC4 ctr mod: TRPC4 modulation by TRPC6 hit compounds, confirmation, selectivity assay for TRPC6 modulator project, cell-based, HEK293 TRPC4/mu-opioid, membrane potential dye, mouse. shares compounds with TRPC6 inhibitor. membrane potential fluorescence. percent change from control (negative = decrease, positive = increase), % at 10 µM. 2,400 tested, 69% active;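 active means membrane potential signal moved up or down beyond 5 SD of buffer control wells, in both duplicate plates, actives on both sides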;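 further: plate controls were assay buffer wells for no effect and DAMGO maximal-effect wells for full effect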
TRPC4/MOR inh 2: second check of whether TRPC6 modulators also affect mouse TRPC4. shares compounds with TRPC6 inhibitor. HEK293 TRPC4/mu-opioid, membrane potential dye fluorescence; stimulated with maximal-effect DAMGO. inhibition, % at 10 µM. 2,400 tested, 55% active. AID 488928;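 active means drop in membrane potential signal beyond 5 SD of the control wells in both duplicate plates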;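 further: TRPC4 counter screen for TRPC6 hits run under conditions tuned for TRPC6 not TRPC4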
TRPC6 inh conf: mouse TRPC6 channel inhibitors, confirmation, HEK293 cells, membrane potential dye, duplicate; ACh-evoked depolarization; 3,300 tested, 43% active; shares compounds with TRPC6 inhibitor; inhibition, % at 10 µM;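 active means fluorescence ratio falls more than 5 SD below the full-stimulation control mean, in both duplicate runs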;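 further: integrated fluorescence ratio of peak minus minimum over baseline after agonist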
TRPC6 act conf: mouse TRPC6 channel activators, confirmation, HEK293 cells, membrane potential dye, duplicate. 2,800 tested, 11% active. HEK293-TRPC6 membrane potential dye fluorescence, FDSS. activation, % at 10 µM. shares compounds with TRPC6 inhibitor;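 active means ratio signal rise beyond 5 SD above unstimulated control wells' mean, seen in both duplicate runs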;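 further: plate controls were buffer EC0 wells for no effect and acetylcholine ECmax response for full effect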
Numbers without * were called inactive; i = inactive; / = no result shown.

SMILES | TRPC4 act | Kir21 inh | TRPC4 block | TRPC4 PAM | TRPC6 inhibitor | TRPC6 act | HEK293 MPD ctr-2 | HEK293 MPD ctr 2-2 | TRPC4 ctr mod | TRPC4/MOR inh 2 | TRPC6 inh conf | TRPC6 act conf | others
Cc1ccc(N2C=Nc3ccc(C)c4nc(C)cc2c34)cc1 | i | 0.43 | i | i | -10.1* | i | -248.5%* | 64.5%* | -52.5%* | 73.5%* | 60.5%* | i
COCCCn1c(=N)c(C(=O)NCc2ccc3c(c2)OCO3)cc2c(=O)n3ccccc3nc21 | i | 1.73 | i | i | -10.2* | i | / | / | / | / | i | i | TRPC4 spec 2=63.5%*;TRPC4 spec=-12.2%*;HEK293 MPD ctr 2-1=30.5%*;HEK293 MPD ctr-1=i
COc1cccc2sc(N(CCN(C)C)C(=O)c3ccc4c(c3)CCCC4)nc12 | i | -0.03 | i | i | -6.41* | i | -111.0%* | 97.5%* | -34.0%* | 94.5%* | 86.0%* | i
Cc1cc(C)cc(N(C(=O)c2csnn2)C(C(=O)NC2CCCC2)c2cccnc2)c1 (stereo unspecified) | i | -1.43 | i | i | i | i | / | / | / | / | / | /
COc1ccc(CC(=O)NNc2ncnc3c2cnn3Cc2ccccc2)cc1OC | i | 0.07 | i | i | i | i | / | / | / | / | / | /
CCN(CC)CCOC(=O)C1(C2CCCCC2)CCCCC1 | i | -2.35 | i | i | -6.15* | i | 182.5%* | 77.0%* | 40.5%* | i | 76.5%* | /
COc1cccc(CN2CCC(C(=O)Nc3ccc(Oc4cccnc4)cc3)CC2)c1 | i | -2.21 | i | i | i | i | / | / | / | / | / | /
COCCCn1c(=N)c(C(N)=S)cc2c(=O)n3cccc(C)c3nc21 | i | 0.6 | i | i | -6.26* | i | i | i | i | i | i | i
COc1cc2nc(N3CCN(c4cc(C)ccc4C)CC3)nc(N)c2cc1OC | i | -1.61 | i | i | i | i | / | / | / | / | / | /
Cc1cccc(CCNC(=O)C2CCCN(S(=O)(=O)c3cccc4nsnc34)C2)c1 (stereo unspecified) | i | 0.17 | i | i | i | i | / | / | / | / | / | /
CCCC(c1nnnn1CC1CCCO1)N1CCN(c2nc3ccccc3s2)CC1 (stereo unspecified) | i | 0.02 | i | i | i | i | / | / | / | / | / | /
CC(C)C[C@@]12C(=O)N(c3cccc(Br)c3)C(=O)N1[C@H](c1ccc(F)cc1)[C@@H]1C(=O)N(C3CCCCC3)C(=O)[C@@H]12 | i | -0.01 | i | i | i | i | / | / | / | / | / | /
CCC(C)c1c(O)nc(SCC(=O)N2CCCCCC2)[nH]c1=O (stereo unspecified) | i | -1.18 | i | i | i | i | / | / | / | / | / | /
O=C(NC1CCCC1)C(c1ccccc1)N(Cc1cccnc1)C(=O)Cc1cccs1 (stereo unspecified) | i | 1.58 | i | i | -6.12* | i | 194.0%* | i | 50.5%* | i | i | /
O=S(=O)(NCCNc1ncc(C(F)(F)F)cc1Cl)C(F)(F)F | i | -0.02 | i | i | -5.33* | i | i | i | 13.5%* | 32.0%* | 50.5%* | i
OC(CCN1CCOCC1)(c1ccc(Cl)cc1)C1CCCCC1 (stereo unspecified) | i | -3.54 | i | i | -5.71* | i | 149.0%* | i | 25.5%* | 45.0%* | 43.5%* | i
Cc1ccc(C2(c3ccc(C)cc3)CC2C(=O)NCc2cccnc2)cc1 (stereo unspecified) | i | -0.11 | i | i | i | i | / | / | / | / | / | /
CN1CCN(C(CNC(=O)C(=O)Nc2ccc3c(c2)OCO3)c2ccc(F)cc2)CC1 (stereo unspecified) | i | -2.19 | i | i | -5.97* | i | 100.5%* | i | 11.5%* | i | 39.0%* | i
CCCN1C(=O)/C(=C/c2ccc(N3CCCC3)c(C)c2)NC1=S | 58* | -4.02 | i | i | i | 62.5* | 670.5%* | i | 225.5%* | i | i | 135.5%*
CN(C)CCN(Cc1ccccc1)c1nccc(N(C)C)c1C#N | i | -1.27 | i | i | i | i | / | / | / | / | / | /
COC(=O)CN1C(=S)N(c2ccc(Cl)cc2)C(=O)C1CC(=O)Nc1ccc(Cl)cc1 (stereo unspecified) | i | 0.09 | i | i | -6.59* | i | -68.5%* | i | -19.5%* | 32.0%* | i | i
